# Rows were chosen to be rich in hits. Some 4.5% of all compounds tested hit in one or more screens of this group.
# OX1R antag-1: blocks the human orexin 1 receptor; CHO/OX1R cells, Fluo-8 calcium fluorescence, orexin A; actives 0.43% (n = 330,000); inhibition, % at 5 µM; AID 434989;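 active = inhibition above its plate's threshold, mean inhibition of all tested compounds on the plate plus 3 SD, cut at about 37% in these data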;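 also: 0% = orexin A challenge wells and 100% = SB-334867-A antagonist wells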
# Target sequence (O43613 whole entry, looked up): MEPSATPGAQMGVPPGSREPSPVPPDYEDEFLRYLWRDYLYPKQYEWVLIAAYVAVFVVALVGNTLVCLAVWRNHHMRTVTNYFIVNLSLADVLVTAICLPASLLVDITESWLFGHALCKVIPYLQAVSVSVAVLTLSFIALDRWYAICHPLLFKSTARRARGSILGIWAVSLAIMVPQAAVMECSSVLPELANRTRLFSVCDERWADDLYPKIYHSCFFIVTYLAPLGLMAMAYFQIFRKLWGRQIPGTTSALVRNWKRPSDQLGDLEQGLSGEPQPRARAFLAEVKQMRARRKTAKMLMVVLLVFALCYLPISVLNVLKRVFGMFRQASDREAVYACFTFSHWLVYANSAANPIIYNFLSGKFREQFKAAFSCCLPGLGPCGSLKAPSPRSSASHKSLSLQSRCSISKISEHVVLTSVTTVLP
# GPR7 antagonist: human neuropeptides B/W receptor 1 antagonism | P48145 | GPR7-expressing cells, fluorescence antagonist assay | inhibition, % at 4.4 µM | actives 1.1% (n = 290,000) | AID 1861; in the data active = inhibition above about 16%, passing the limit was not always enough;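 also: cells stimulated with the agonist NPW; 0% = agonist with vehicle and 100% = vehicle without agonist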
# Target sequence (P48145 whole entry, looked up): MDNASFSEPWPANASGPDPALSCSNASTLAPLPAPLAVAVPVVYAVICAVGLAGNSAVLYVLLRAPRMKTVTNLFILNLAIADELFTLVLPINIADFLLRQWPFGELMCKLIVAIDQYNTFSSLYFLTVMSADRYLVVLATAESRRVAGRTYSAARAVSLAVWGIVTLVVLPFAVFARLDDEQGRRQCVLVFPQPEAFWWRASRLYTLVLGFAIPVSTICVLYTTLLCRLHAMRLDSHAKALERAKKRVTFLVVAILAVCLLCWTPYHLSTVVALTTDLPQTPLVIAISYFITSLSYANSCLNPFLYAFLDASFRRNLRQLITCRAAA
# CHO parental Ca: counter-screen: ATP calcium response change in parental CHO cells; parental CHO-K1, ATP-induced calcium, Fluo-8 fluorescence; inhibition, % at 5.6 µM; actives 0.63% (n = 330,000);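 active = inhibition above that plate's mean sample inhibition plus 3 SD, cut at about 26% in these data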;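 also: 0% = ATP-challenged DMSO wells and 100% = DMSO wells without ATP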
#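 Material: parental CHO cells / Compound: single nominal dose of 5.6 µM per compound / Signal: Fluo-8 fluorescence / Replicates: singlicate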
# TAAR1 agonist: agonists of human TAAR1; actives 0.99% (n = 360,000); CHO RD-HGA16 TAAR1, Fluo-8 calcium fluorescence; vehicle wells 0%, saturating PEA agonist 100%; activation, % at 3 µM; Q96RJ0;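 active = activation above the mean activation of all test compounds in the run plus 3 SD, cut at about 38% in these data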
#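 Assay system – CHO-derived RD-HGA16 cells with stable Gα16 and human TAAR1 · Compound dosing – one-point dosing at 3 µM (nominal) · Incubation – 17-24 h seeding, 75 min 37 °C dye, 30 min RT · Measured by – kinetic Fluo-8 calcium fluorescence · Control set – DMSO vehicle as 0%, PEA at EC100 as 100% · Repeats – single well for each compound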
# TAAR1 antagonist: antagonists of human TAAR1; CHO RD-HGA16 TAAR1, Fluo-8 calcium fluorescence, antagonist; inhibition, % at 3 µM; actives 1.5% (n = 360,000); AID 624466;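 active = inhibition above a per-plate cutoff, the mean inhibition of test compounds on that plate plus 3 SD, cut at about 49% in these data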;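 also: 0% = DMSO plus EC80 beta-PEA response and 100% = DMSO alone without agonist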
#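 System: CHO RD-HGA16 cells bearing hTAAR1. Reagent: EC80 β-phenethylamine stimulus. Schedule: seeding 17-24 h prior, 75-min 37 °C, 30-min RT dye loading. Signal: Fluo-8 intracellular calcium dye fluorescence, real-time kinetic reads. Read-out: % inhibition from peak post-agonist over basal fluorescence ratio. Benchmarks: vehicle wells and EC80 agonist wells. Replicates: n of 1.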
# OX1R antag-2: blocks the human orexin 1 receptor; OX1R-expressing cells, FRET antagonist read-out; inhibition, % at 6.6 µM; actives 1.8% (n = 330,000); in the data active = inhibition mostly above about 38%, no sharp cut-off; inactive = mostly below about 40%;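 also: 0% = agonist challenge alone and 100% = reference antagonist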
# TAAR1 ag confirm: confirmation of human TAAR1 agonists. shares compounds with TAAR1 agonist. CHO RD-HGA16 TAAR1, Fluo-8 calcium fluorescence; scaled: DMSO 0%, maximal phenethylamine 100%. activation, % at 3 µM. actives 82% (n = 2,400). AID 651783;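 active = activation above a cutoff set at the run's mean compound activation plus 3 SD, cut at about 39% in these data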
# Ga16 nonsel ag: nonselective agonism, TAAR1 counter-screen. shares compounds with TAAR1 agonist. CHO-Ga16 parental, Fluo-8 calcium fluorescence; normalized to maximal ATP response, DMSO zero. activation, % at 3 µM. actives 50% (n = 2,400). AID 651787;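 active = activation above the run cutoff, the mean activation over all tested wells plus 3 SD, cut at about 12% in these data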;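 also: 0% = DMSO wells and 100% = maximal ATP response on the peak over basal ratio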
# TAAR1 desensitize: counter-screen for human TAAR1 agonists: agonists that desensitize TAAR1 | actives 46% (n = 2,400) | inhibition, % at 3 µM | shares compounds with TAAR1 agonist | CHO RD-HGA16 hTAAR1, Fluo-8 calcium, beta-PEA response inhibition;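 active = inhibition above the run cutoff, the mean inhibition of all test compounds plus 3 SD, cut at about 49% in these data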;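 also: beta-PEA stimulus applied at its EC80; loss of beta-PEA calcium signal after compound pretreatment read as receptor desensitization; 0% = DMSO with beta-PEA at EC80 and 100% = DMSO alone without agonist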
# Ga16 nonsel ant: nonselective Ga16 antagonism, counter-screen; inhibition, % at 3 µM; shares compounds with TAAR1 agonist; CHO-Ga16 ATP-induced calcium, Fluo-8 fluorescence; actives 39% (n = 2,400);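 active = inhibition above the plate's mean compound inhibition plus 3 SD, computed per plate, cut at about 22% in these data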;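 also: 0% = EC80 ATP with DMSO and 100% = DMSO wells without ATP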
# The depositor's hits bear a star; · = no result shown.
SMILES,OX1R antag-1,GPR7 antagonist,CHO parental Ca,TAAR1 agonist,TAAR1 antagonist,OX1R antag-2,TAAR1 ag confirm,Ga16 nonsel ag,TAAR1 desensitize,Ga16 nonsel ant
Cc1cc(C)nc(NS(=O)(=O)c2ccc(NC(=O)C3(c4ccc([N+](=O)[O-])cc4)CCCC3)cc2)n1,17,25,12,63*,37,5,102*,39*,64*,36*
Cc1ccccc1NC(=O)COC(=O)C1(C)CC1(Cl)Cl (stereo not drawn),-10,15,-15,1,10,4,·,·,·,·
Cc1ccc(C(O)c2ncc(-c3ccccc3C(F)(F)F)[nH]2)cc1F (stereo not drawn),·,·,·,3,-6,·,·,·,·,·
O=C(Nc1cccnc1)c1ccc(-c2cc(Cl)ccc2Cl)o1,-29,-5,-32,73*,15,12,40*,43*,40,19
CCOc1ccc(CC(=NCCc2ccccc2)C2=C(O)CC(C)(C)CC2=O)cc1OCC,-27,-11,-13,81*,87*,-6,88*,3,79*,10
COc1cc(Nc2ccn3nc(-c4ccc(F)cc4)cc3n2)cc(OC)c1OC,·,·,·,7,42,·,·,·,·,·
O=C(NNC(=O)c1ccc(NC(=O)c2ccccc2)cc1)c1ccccc1,-22,3,-3,61*,16,12,22,0,14,3
COc1ccc2c3c(n(C(=O)OC(C)(C)C)c2c1)C1CC=C(COC(C)=O)CN1CC3 (stereo not drawn),·,·,·,-1,-23,·,·,·,·,·
CN(C(=O)c1cccc(NC(=O)Cc2ccc(NC(=O)C3CCN(C(=O)C4CC4)CC3)cc2)c1)C1CCCC1,·,·,·,1,8,·,·,·,·,·
Cc1ccc(N=Nc2ccc(O)c3ncccc23)cc1C,2,-1,9,2,11,3,·,·,·,·
O=C(NC(=S)Nc1ccc(-c2ccccc2)cc1)c1ccccc1,·,·,·,2,-16,·,·,·,·,·
Cc1cccc(Cl)c1NC(=O)N(C)c1ccccc1,·,·,·,1,3,·,·,·,·,·
CCOC(=O)c1ccc(NC(=O)N2CCc3ccccc3C2)cc1,-8,-6,-2,63*,9,30,48*,12*,49*,24*
O=C(O)/C=C/C(=O)NCCc1ccccc1,-1,17,-7,118*,80*,9,105*,1,98*,6
Cc1ccc(O)c(C(=O)CC(=O)c2ccc(Cl)cc2)c1,-15,0,-21,54*,20,12,43*,23*,51*,37*
COc1ccccc1N(C)S(=O)(=O)c1ccc(C(=O)N(C)Cc2cccc(F)c2)cc1,·,·,·,9,17,·,·,·,·,·
O=C(Nc1ncccn1)c1ccc([N+](=O)[O-])cc1Cl,-6,-14,6,3,-7,35,·,·,·,·
COC(=O)c1c(C)[nH]c(C(=O)COc2ccc3ccc(=O)oc3c2)c1C,-56,·,-13,59*,51*,5,19,14*,50*,31*
N#Cc1c(C#N)c(SSc2c(C#N)c(C#N)c(N)n2-c2ccccc2)n(-c2ccccc2)c1N,·,·,·,2,-27,·,·,·,·,·
COc1ccc(NC(=S)N2CCC3CC2c2cc(-c4ccc5c(c4)OCO5)ccc23)c(OC)c1 (stereo not drawn),·,·,·,0,32,·,·,·,·,·
Cc1ccc(O)c(C(=O)CC(=O)c2cccc(F)c2)c1,-19,2,-1,54*,28,25,28,19*,21,22*
CC1C/C(=C/c2cccn2C)C(=O)/C(=C/c2cccn2C)C1 (stereo not drawn),111*,-2,83*,67*,76*,0,40*,45*,51*,65*
CC(C)c1ccc2nc3sc(C(=O)N4CCc5ccccc5C4)c(N)c3cc2c1,-20,4,-12,83*,20,16,88*,31*,63*,40*
Cc1ccc(Sc2c([N+](=O)[O-])ncn2C)cc1,-5,-12,-1,8,-6,11,·,·,·,·
O=C(c1ccc(CN2CCc3ccccc3C2)cc1)N1CCc2ccccc2C1,-18,-6,-14,67*,-11,16,64*,2,18,12
SMILES,OX1R antag-1,GPR7 antagonist,CHO parental Ca,TAAR1 agonist,TAAR1 antagonist,OX1R antag-2,TAAR1 ag confirm,Ga16 nonsel ag,TAAR1 desensitize,Ga16 nonsel ant
O=C1c2cccc3cccc(c23)C(=O)N1c1nccs1,-17,-3,-1,5,1,30,·,·,·,·
COC(=O)C1=C(C)N(Cc2ccccc2C(F)(F)F)C(=NCC2CC2)NC1c1ccc(C(F)(F)F)cc1 (stereo not drawn),·,·,·,12,18,·,·,·,·,·
COc1cc(N2C(=O)C=CC2=O)ccc1N1C(=O)C=CC1=O,·,·,·,8,-3,·,·,·,·,·
COc1ccc(C(=O)NCCn2ccc3ccccc32)cc1OC,-11,-1,-3,2,0,2,·,·,·,·
OCCNc1nc(Nc2cccc(O)c2)nc2ccccc12,-13,-12,-2,97*,84*,9,101*,1,98*,7
COc1ccc(-c2noc(CN(C)C(=O)CCCN3C(=O)[C@H]4CC=CC[C@H]4C3=O)n2)cc1,·,·,·,4,5,·,·,·,·,·
Nc1ccc2c(c1)C(=O)c1cc([N+](=O)[O-])ccc1-2,·,·,·,-1,-4,·,·,·,·,·
O=C(Nc1ccc(C2SCCS2)cc1)c1ccccc1,-12,8,-3,63*,46,7,62*,28*,48,36*
CCN(CC)c1ccc(/C=C(/C#N)c2nc3ccccc3[nH]2)c(OC(C)C)c1,116*,6,66*,92*,99*,39*,25,30*,65*,64*
COc1cccc(OC)c1C(=O)NCCc1ccccc1,-3,·,1,81*,8,14,80*,0,63*,6
O=C(NC(=S)NNC(=O)c1cccs1)c1ccc(Br)o1,5,1,4,116*,42,4,65*,46*,32,27*
C[C@H](CO)N1C[C@H](C)[C@H](CN(C)C(=O)Nc2cccc(Oc3ccccn3)c2)OCc2cnnn2CCCC1=O,·,·,·,1,-29,·,·,·,·,·
